The results in this text go back to ChEMBL document CHEMBL4004801, “Bioactive Constituents from the Termite Nest-Derived Medicinal Fungus Xylaria nigripes” (J Nat Prod, 2017).

For the first data set, the system named is BV-2. As to the kind of experiment: Inhibition of LPS-induced COX-2 expression in mouse BV2 cells at 20 uM pretreated for 15 mins followed by LPS-stimulation after 24 hrs by western blot analysis relative to control. In kind it is functional.
Details: not given
The procedure, abridged:
(§1)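 BV-2 cells at 80% confluence, serum-free medium for 24 h. Cells given DMSO or compound, then LPS 150 ng/mL for 24 h. Lysate supernatants run on SDS-PAGE, blotted to PVDF, probed with anti-COX-2 or anti-iNOS and HRP secondary, detected by ECL. Protein levels expressed as fold of control. Mean ± SD of three experiments.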
For the compound `CC1=C2[C@@H](C=C3C=CC[C@H](C)[C@@]3(C)[C@H]2O)OC1=O`, the “fold change (FC)” value was found to be 4.9.
With `C=C(C)[C@@H]1Cc2cc(CO)ccc2O1`, the “fold change (FC)” value worked out at 2.4.
As for `O=C1C[C@H](O)Cc2cc(O)cc(O)c21`, the “fold change (FC)” value worked out at 4.9.
With `C=C1CO[C@@H]2C=C3CCC[C@H](C)[C@@]3(C)C[C@@]12O`, the “fold change (FC)” value came out at 2.1.
For the compound `CC1=C2[C@@H](C=C3CCC[C@H](C)[C@@]3(C)[C@H]2O)OC1=O`, the “fold change (FC)” value came out at 6.4.
For `C=C(CO)C1=C[C@@]2(C)C(=CC1=O)CCC[C@@H]2C`, the “fold change (FC)” value was found to be 3.7.
In the case of `CCCCCc1cccc(O)c1CO`, the “fold change (FC)” value is given as 5.6.
As for `C=C(C)[C@@H]1Cc2cc(C=O)ccc2O1`, the “fold change (FC)” value was 4.2.
For the compound `CCCCC1OC(=O)c2c(O)cccc21` (configuration not stated), the “fold change (FC)” value came out at 6.5.

In another data set the test system is BV-2. As to the kind of experiment: Inhibition of LPS-induced nitric oxide production in mouse BV2 cells pretreated for 30 mins followed by LPS-stimulation after 24 hrs by Griess assay.
Details: not given
Type of data set: functional, cell-based. The procedure, abridged: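 BV2 cells seeded at 5 × 10^5 per well for 16 h, then moved to phenol red-free DMEM. Cells pretreated 30 min with vehicle or compound (2, 10, 20, 40 μM), then given LPS 150 ng/mL for 24 h. Supernatant nitrate reduced with nitrate reductase and cofactors for 1 h at RT in the dark. Griess A and B added for 20 min, then A550 read. Nitrite obtained by regression against NaNO2 standards, and IC50 derived. Curcumin used as positive control.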
(In general: Griess reagent forms a coloured azo dye with nitrite.)
For orientation: IC50 means the concentration that inhibits the measured activity by half. For the compound `C=C(C)[C@@H]1Cc2cc(CO)ccc2O1`, the IC50 was 33.8 µM.
As to `C=C1CO[C@@H]2C=C3CCC[C@H](C)[C@@]3(C)C[C@@]12O`, the IC50 worked out at 21.7 µM and the inhibition entry was “Dose-dependent effect”.
In the case of `COc1cc(/C=C/C(=O)CC(=O)/C=C/c2ccc(O)c(OC)c2)ccc1O` [CURCUMIN], the IC50 was 4.5 µM.

In a further data set the test system is BV-2. As to the kind of experiment: Inhibition of LPS-induced iNOS expression in mouse BV2 cells at 20 uM pretreated for 15 mins followed by LPS-stimulation after 24 hrs by western blot analysis relative to control.
Details: not given
In kind it is functional. A digest of the protocol: as §1
For orientation: In western blotting, separated proteins are transferred to a membrane and probed.
For `CC1=C2[C@@H](C=C3C=CC[C@H](C)[C@@]3(C)[C@H]2O)OC1=O`, the “fold change (FC)” value is given as 4.5.
`C=C(C)[C@@H]1Cc2cc(CO)ccc2O1`: the “fold change (FC)” value was 1.9.
Turning to `O=C1C[C@H](O)Cc2cc(O)cc(O)c21`, the “fold change (FC)” value amounted to 2.9.
Regarding `C=C1CO[C@@H]2C=C3CCC[C@H](C)[C@@]3(C)C[C@@]12O`, the “fold change (FC)” value is 1.8.
For `CC1=C2[C@@H](C=C3CCC[C@H](C)[C@@]3(C)[C@H]2O)OC1=O`, the “fold change (FC)” value is recorded as 3.2.
Same read-out and setting: in the case of `C=C(CO)C1=C[C@@]2(C)C(=CC1=O)CCC[C@@H]2C` it was 3.6.
In the case of `CCCCCc1cccc(O)c1CO`, the “fold change (FC)” value was determined as 3.4.
For `C=C(C)[C@@H]1Cc2cc(C=O)ccc2O1`, the “fold change (FC)” value is listed as 3.
On to `CCCCC1OC(=O)c2c(O)cccc21` (configuration not stated), for which the “fold change (FC)” value was 4.3.

Another data set relates to BV-2. As to the kind of experiment: Inhibition of LPS-induced COX-2 expression in mouse BV2 cells pretreated for 15 mins followed by LPS-stimulation after 24 hrs by western blot analysis. In kind it is functional, cell-based.
Details: not given
The procedure, abridged: (§2)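 Western blot in BV-2 microglia after serum-free conditioning for 24 h. Compound given at 2, 5, 10 and 20 μM, then LPS 150 ng/mL for 24 h. iNOS and COX-2 detected by ECL and expressed relative to control. IC50 calculated from the concentration–response data.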
With `C=C(C)[C@@H]1Cc2cc(CO)ccc2O1`, the IC50 is 12.7 µM and the inhibition entry is “Dose-dependent effect”.
In the case of `C=C1CO[C@@H]2C=C3CCC[C@H](C)[C@@]3(C)C[C@@]12O`, the IC50 was 16.6 µM and the inhibition result was “Dose-dependent effect”.

Test system in the next data set: not listed separately
As to the kind of experiment: Cytotoxicity against mouse BV2 cells assessed as cell viability at 20 uM after 24 hrs by MTT assay relative to control. Type of data set: cell-based, BV-2. To be noted: read-out: Activity. The procedure, abridged:
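BV-2 cells grown in DMEM with 10% heat-inactivated FBS at 37 °C under 5% CO2. Medium switched to 0.5% FBS at 85% confluence before treatment. Viability measured after 24 h compound exposure by colorimetric MTT reduction. Mean ± SD of three individual experiments.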
(Tetrazolium dyes change colour on reduction, which living cells bring about.)
In the case of `CC1=C2[C@@H](C=C3C=CC[C@H](C)[C@@]3(C)[C@H]2O)OC1=O`, the viability at 24 h, 20 µM worked out at 79.3%.
In the case of `C=C(C)[C@@H]1Cc2cc(CO)ccc2O1`, the viability at 24 h, 20 µM was 85.9%.
On the same count and under the same terms, the same measure for `C=C1CO[C@@H]2C=C3CCC[C@H](C)[C@@]3(C)C[C@@]12O`: 87.7%.
For `CC1=C2[C@@H](C=C3CCC[C@H](C)[C@@]3(C)[C@H]2O)OC1=O`, the viability at 24 h, 20 µM is 90.2%.
Same read-out and setting: in the case of `C=C(C=O)[C@@H]1C[C@@]2(C)C(=C[C@H]1O)CCC[C@@H]2C` it was 44.6%.
On the same count and under the same terms, in the case of `C=C(C=O)[C@@H]1C[C@@]2(C)C(=CC1=O)CCC[C@@H]2C` it was 46.1%.
Consider `C=C(CO)C1=C[C@@]2(C)C(=CC1=O)CCC[C@@H]2C`, for which the viability at 24 h, 20 µM came out at 73.8%.

For the next data set, the system named is BV-2. As to the kind of experiment: Inhibition of LPS-induced iNOS expression in mouse BV2 cells pretreated for 15 mins followed by LPS-stimulation after 24 hrs by western blot analysis. In kind it is functional, cell-based.
Details: not given
The procedure, abridged: as §2
Regarding `C=C(C)[C@@H]1Cc2cc(CO)ccc2O1`, the IC50 turned out to be 11.6 µM and the inhibition entry was “Dose-dependent effect”.
As for `C=C1CO[C@@H]2C=C3CCC[C@H](C)[C@@]3(C)C[C@@]12O`, the concentration for half-maximal inhibition (IC50) stood at 8.1 µM and the inhibition result is “Dose-dependent effect”.
